Laboratory results as given in ChEMBL document CHEMBL1671666, “Anti-human immunodeficiency virus activity, cross-resistance, cytotoxicity, and intracellular pharmacology of the 3'-azido-2',3'-dideoxypurine nucleosides” (Antimicrob Agents Chemother, 2009).
Counter-ions that a name gives are not always drawn.

Experiments:
[1] = molecular target: Human immunodeficiency virus type 1 reverse transcriptase (Human immunodeficiency virus 1) (UniProt Q72547); test: Activity at HIV1 reverse transcriptase measured after 30 mins
Summary of the method: (§1)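 Pre-steady-state rapid quench with purified WT HIV-1 RT. Quenched with 0.5 M EDTA between 10 ms and 30 min. Products resolved on 7 M urea-16% polyacrylamide gels. Gives kpol and Kd; selectivity = (kpol/Kd)dNTP/(kpol/Kd)NRTI-TP. At least three independent experiments, mean ± SD.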

[2] = molecular target: Human immunodeficiency virus type 1 reverse transcriptase (Human immunodeficiency virus 1) (UniProt Q72547); test: Ratio of Kpol to Kd for HIV1 reverse transcriptase; summary of the method: as §1
[3] = molecular target: Human immunodeficiency virus type 1 reverse transcriptase (Human immunodeficiency virus 1, UniProt Q72547); test: Binding affinity to HIV1 reverse transcriptase; summary of the method: as §1
[4] = molecular target: Human immunodeficiency virus type 1 reverse transcriptase (Human immunodeficiency virus 1) (UniProt Q72547); test: Selectivity, ratio of Kpol to Kd for dGTP to Kpol to Kd for compound at HIV1 reverse transcriptase; summary of the method: as §1
PBMC = test: Drug level in PHA-stimulated human PBMC measured per 10^6 cells at 10 uM after 12 hrs by LC-MS analysis; format: ADME, cell-based
Summary of the method: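 PHA-stimulated human PBMC (24-30 × 10⁶ cells) exposed to a range of nucleoside concentrations for 12 h at 37°C in 5% CO2. […] Triphosphate reported in pmol/10⁶ cells. At least three experiments, mean ± SD.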

[5] = system: Human immunodeficiency virus 1; test: Antiviral activity against HIV1 infected in human HeLa P4/R5 cells assessed as inhibition of viral replication; format: functional, organism-based; settings: Human immunodeficiency virus 1, HeLa
Summary of the method: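 Single-cycle assay in P4/R5 HeLa cells carrying an HIV LTR-driven, Tat-activated β-galactosidase gene. Cells kept in phenol red-free DMEM with 10% FBS and 0.5 μg/ml puromycin. Virus stock titred on these cells by threefold endpoint dilution (Reed-Muench). At least three independent experiments.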

[6] = system: Human immunodeficiency virus 1; test: Antiviral activity against HIV1 infected in human PBMC assessed as inhibition of viral replication; format: functional, organism-based
Summary of the method: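 PBMC from healthy seronegative donors, isolated on a Ficoll-Hypaque gradient and stimulated with PHA for 2-3 days before infection. At least three independent experiments.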

[7] = system: Human immunodeficiency virus 1; test: Antiviral activity against HIV1 infected in human MT2 cells assessed as inhibition of viral replication; format: functional, organism-based; settings: Human immunodeficiency virus 1, MT2
[8] = molecular target: Human immunodeficiency virus type 1 reverse transcriptase (Human immunodeficiency virus 1) (UniProt Q72547); test: Selectivity, ratio of Kpol to Kd for dATP to Kpol to Kd for compound at HIV1 reverse transcriptase; summary of the method: as §1
[9] = system: Human immunodeficiency virus 1; test: Ratio of IC50 for HIV1 harboring reverse transcriptase L74V mutant infected in human HeLa P4/R5 cells to wild type HIV1 infected in human HeLa P4/R5 cells; format: functional
Summary of the method: (§2)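 Single-replication-cycle assay in P4/R5 cells: HeLa stably carrying a Tat-activated β-galactosidase gene under an HIV LTR promoter, grown in phenol red-free DMEM with 10% FBS and 0.5 μg/ml puromycin. Virus stocks were titred in P4/R5 cells by threefold endpoint dilution (Reed–Muench).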

[10] = system: Human immunodeficiency virus 1; test: Ratio of IC50 for HIV1 harboring reverse transcriptase K65R mutant infected in human HeLa P4/R5 cells to wild type HIV1 infected in human HeLa P4/R5 cells; format: functional; summary of the method: as §2
[11] = system: Human immunodeficiency virus 1; test: Ratio of IC50 for HIV1 harboring reverse transcriptase M184V mutant infected in human HeLa P4/R5 cells to wild type HIV1 infected in human HeLa P4/R5 cells; format: functional; summary of the method: as §2
[12] = system: Human immunodeficiency virus 1; test: Antiviral activity against HIV1 harboring reverse transcriptase M184V mutant infected in human HeLa P4/R5 cells assessed as inhibition of viral replication; format: functional, organism-based; settings: Human immunodeficiency virus 1, HeLa; summary of the method: as §2
[13] = system: Human immunodeficiency virus 1; test: Antiviral activity against HIV1 harboring reverse transcriptase K65R mutant infected in human HeLa P4/R5 cells assessed as inhibition of viral replication; format: functional, organism-based; settings: Human immunodeficiency virus 1, HeLa; summary of the method: as §2
[14] = system: Human immunodeficiency virus 1; test: Antiviral activity against HIV1 harboring reverse transcriptase L74V mutant infected in human HeLa P4/R5 cells assessed as inhibition of viral replication; format: functional, organism-based; settings: Human immunodeficiency virus 1, HeLa; summary of the method: as §2

| Compound | Activity [1] | Ratio [2] | Kd [3] | further results |
| --- | --- | --- | --- | --- |
| Nc1nc(=O)c2ncn([C@H]3C=C[C@@H](COP(=O)(O)OP(=O)(O)OP(=O)(O)O)C3)c2[nH]1 (single isomer, unassigned) [CARBOVIR 5'-TRIPHOSPHATE, (-)-] | 0.6 s⁻¹ | 0.16 µM⁻¹ s⁻¹ | 4 µM | Selectivity ratio [4]: 11.2 |
| [N-]=[N+]=N[C@H]1C[C@H](n2cnc3c(=O)[nH]c(N)nc32)O[C@@H]1CO | – | – | – | Drug uptake (PBMC): 0.2 pmol |
| Nc1ccn([C@H]2C[C@H](O)[C@@H](COP(=O)(O)OP(=O)(O)OP(=O)(O)O)O2)c(=O)n1 | 1.2 s⁻¹ | 1.1 µM⁻¹ s⁻¹ | – | – |
| Cc1cn([C@H]2C=C[C@@H](CO)O2)c(=O)[nH]c1=O [STAVUDINE] | – | – | – | IC50 [5]: 5.7 µM; IC50 [6]: 0.1 µM; IC50 [7]: 1.9 µM |
| Nc1ncnc2c1ncn2[C@H]1C[C@H](O)[C@@H](COP(=O)(O)OP(=O)(O)OP(=O)(O)O)O1 | 24.4 s⁻¹ | 7.6 µM⁻¹ s⁻¹ | 3.2 µM | – |
| Nc1nc(NC2CC2)c2ncn([C@H]3C=C[C@@H](CO)C3)c2n1 [ABACAVIR SULFATE] | – | – | – | IC50 [5]: 6.2 µM; IC50 [6]: 0.91 µM; IC50 [7]: 4.8 µM |
| [N-]=[N+]=N[C@H]1C[C@H](n2cnc3c(N)ncnc32)O[C@@H]1COP(=O)(O)OP(=O)(O)OP(=O)(O)O | 23.2 s⁻¹ | 10.2 µM⁻¹ s⁻¹ | 2.3 µM | Selectivity ratio [8]: 0.7 |
| Nc1nc2c(ncn2[C@H]2C[C@H](O)[C@@H](COP(=O)(O)OP(=O)(O)OP(=O)(O)O)O2)c(=O)[nH]1 [DEOXYGUANOSINE TRIPHOSPHATE] | 7.5 s⁻¹ | 1.8 µM⁻¹ s⁻¹ | 4.2 µM | – |
| C[C@H](Cn1cnc2c(N)ncnc21)OCP(=O)(O)OP(=O)(O)OP(=O)(O)O | 6.2 s⁻¹ | 1.4 µM⁻¹ s⁻¹ | 4.3 µM | Selectivity ratio [8]: 5.3 |
| Nc1ncnc2c1ncn2[C@H]1CC[C@@H](COP(=O)(O)OP(=O)(O)OP(=O)(O)O)O1 [DDA-TRIPHOSPHATE] | 5.4 s⁻¹ | 1 µM⁻¹ s⁻¹ | 5.3 µM | Selectivity ratio [8]: 7.5 |
| O=c1[nH]cnc2c1ncn2[C@H]1CC[C@@H](CO)O1 [DIDANOSINE] | – | – | – | IC50 [5]: 2.3 µM; IC50 [6]: 0.1 µM; Ratio IC50 [9]: 3.6; IC50 [7]: 0.49 µM; Ratio IC50 [10]: 2.7; Ratio IC50 [11]: 2; IC50 [12]: 4.6 µM; IC50 [13]: 6.3 µM; IC50 [14]: 8.3 µM |
